From PubChem BioAssay
Calls of active or inactive are those of the source.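 The calls were made as follows, unless noted: active = viability loss from added drug above about 55%, and viability with drug at most 40%, in both replicates (limit read from the data, passing the limit was not always enough); inconclusive = both conditions met in only one replicate; inactive = neither replicate meets both conditions.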

Assays:
[1] = Her2 expression decrease, cell viability multiplex – SKBR3 breast tumor cells, AlphaScreen, ATP viability, primary screen (AID 461;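 active = Her2 level under about 52% in both replicate screens, with viability over 70% of control, limit read from the data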;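 as to Her2 level: lower value means less Her2 protein in the cells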;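 as to viability: percent of carrier control wells set as 100% viability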); conditions: SKBR3 Her2 protein level, 18-24 h, measured here: SKBR3 viability, ATP luminescence, at 10 µM
[2] = target: Receptor tyrosine-protein kinase erbB-2 (Homo sapiens) (UniProt P04626); experiment: as above; conditions: 18-24 h, at 10 µM, stronger effect = lower value
Sequence of Receptor tyrosine-protein kinase erbB-2 (Homo sapiens) (P04626 whole entry, looked up): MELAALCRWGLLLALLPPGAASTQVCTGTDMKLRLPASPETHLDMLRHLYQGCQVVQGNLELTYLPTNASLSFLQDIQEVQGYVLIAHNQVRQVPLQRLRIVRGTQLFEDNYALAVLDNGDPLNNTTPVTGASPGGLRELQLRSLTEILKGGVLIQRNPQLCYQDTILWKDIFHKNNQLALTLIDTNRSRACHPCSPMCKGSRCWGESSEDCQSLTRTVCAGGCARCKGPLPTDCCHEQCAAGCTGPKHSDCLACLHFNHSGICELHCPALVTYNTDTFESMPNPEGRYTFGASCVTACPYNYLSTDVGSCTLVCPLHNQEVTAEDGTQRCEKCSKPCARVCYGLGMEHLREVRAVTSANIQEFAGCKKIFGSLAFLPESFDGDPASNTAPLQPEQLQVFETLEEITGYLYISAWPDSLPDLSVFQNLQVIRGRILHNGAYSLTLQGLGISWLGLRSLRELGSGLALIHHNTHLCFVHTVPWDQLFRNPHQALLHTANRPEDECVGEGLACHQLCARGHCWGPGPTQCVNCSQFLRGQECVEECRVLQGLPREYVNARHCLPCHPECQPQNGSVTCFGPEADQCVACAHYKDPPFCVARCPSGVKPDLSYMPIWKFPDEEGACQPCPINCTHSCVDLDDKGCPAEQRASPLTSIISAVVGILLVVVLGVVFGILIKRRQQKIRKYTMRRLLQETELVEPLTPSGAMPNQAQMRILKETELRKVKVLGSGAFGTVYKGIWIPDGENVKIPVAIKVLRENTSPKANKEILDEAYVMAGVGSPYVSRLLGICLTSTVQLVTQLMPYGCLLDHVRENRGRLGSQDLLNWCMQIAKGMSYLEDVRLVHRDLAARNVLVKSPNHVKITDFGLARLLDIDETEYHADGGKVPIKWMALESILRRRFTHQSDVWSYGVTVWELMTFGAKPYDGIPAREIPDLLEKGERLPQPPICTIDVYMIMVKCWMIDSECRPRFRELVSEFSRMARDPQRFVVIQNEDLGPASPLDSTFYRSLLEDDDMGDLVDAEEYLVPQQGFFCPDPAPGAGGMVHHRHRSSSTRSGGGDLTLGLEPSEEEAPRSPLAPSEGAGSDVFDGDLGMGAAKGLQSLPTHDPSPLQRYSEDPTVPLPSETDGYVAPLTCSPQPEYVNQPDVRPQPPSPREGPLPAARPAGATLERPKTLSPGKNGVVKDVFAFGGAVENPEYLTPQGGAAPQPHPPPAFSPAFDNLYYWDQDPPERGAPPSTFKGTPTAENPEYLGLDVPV

[3] = reduced viability of SK-BR-3 breast cancer cells – cell-based, 24 h, human, pilot screen (AID 572;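 active = viability at or below 10% of carrier control in both of two separate runs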;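 also: compound exposure lasted between 18 and 24 h rather than exactly 24 h; 100% = carrier-treated control wells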); conditions: SK-BR-3 viability, CellTiter-Glo luminescence, at 10 µM, stronger effect = lower value
[4] = HUVEC growth inhibition – cell-based, human, primary screen (AID 575;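 active = viability at or below 30% in both replicate assays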;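 also: 100% = median of untreated cell wells with 0.1% DMSO on each plate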); conditions: HUVEC proliferation, CellTiter-Glo luminescence, 72 h; at 10 µM; stronger effect = lower value
Procedure, shortened: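 Test system – primary HUVEC, no more than 12 passages · Dosing – one dose, 10 µM final, 0.1% DMSO · Times – 72 h treatment at 37 °C · Measured by – ATP-based CellTiter-Glo luminescent read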

[5] = H69AR cell proliferation blockers – human, duplicate replicates, primary screen (AID 580;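 active = viability at or under a set limit in both replicates, limit being median viability minus 3 SD, cut at about 48% in these data, passing the limit was not always enough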;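 also: 100% = mean luminescence of untreated wells and 0% = no signal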); conditions: H69AR lung tumor cells viability, ATP luminescence, 72 h; at 10 µM; stronger effect = lower value
[6] = MRP1 drug-resistance reversers in H69AR cells – cell-based, doxorubicin co-treatment, pilot screen (AID 601); conditions: CellTiter-Glo, 72 h, at 10 µM; for differential viability (reversal): stronger effect = higher value
[7] = yeast transport mutant growth inhibition pilot in 384-well plates, post-Golgi transport modulator project (AID 636; in the data active = inhibition above about 31%); conditions: absorbance 615 nm, about 18 h, stronger effect = higher value
[8] = growth suppression of yeast trafficking mutant, preliminary HTS, modulators of trafficking downstream of Golgi apparatus project, 1536-format plate, OD 615 nm (AID 637; in the data active = inhibition above about 30%); conditions: yeast transport mutant growth, absorbance 615 nm, 18 h; stronger effect = higher value
[9] = H69AR cells + 2 uM doxorubicin, measured here: viability with 2 uM doxorubicin, stronger effect = lower value
[10] = H69AR cells, compound alone cytotoxicity

Compound	viability [1] [%]	Her2 level [2]	viability [3]	viability [4]	viability [5]	differential viability (reversal) ([6]; H69AR cells + 2 uM doxorubicin)	viability [6, 9] [%]	viability [6, 10] [%]	inhibition [7]	inhibition [8]
O=c1c2c(-c3ccccc3)csc2nc2n1CCC2	81	99% (inactive)	81% (inactive)	77.2% (inactive)	79.4% (inactive)	-4.97% (inactive)	84.4	79.4	2.84% (inactive)	29.2% (inactive)
Cc1ccc(S(=O)(=O)N2CCOCC(=O)NCCOCCNC(=O)COCC2)cc1	93.5	102% (inactive)	93.5% (inactive)	95.4% (inactive)	106% (inactive)	8.95% (inactive)	96.9	106	-4.13% (inactive)	-4.26% (inactive)
O=C1Nc2ccccc2OC1CC(=O)N1CCCC1 (stereo not given)	88.5	91.5% (inactive)	88.5% (inactive)	94.7% (inactive)	102% (inactive)	11.9% (inactive)	90.5	102	-2.53% (inactive)	0.66% (inactive)
Cc1ccc(N2CC(C(=O)N3CCN(C(=O)c4ccco4)CC3)CC2=O)cc1 (stereo not given)	96.5	91% (inactive)	96.5% (inactive)	104% (inactive)	96.1% (inactive)	-1.97% (inactive)	98.1	96.1	0.39% (inactive)	-1.29% (inactive)
CCC(=O)Nc1cc2nn(-c3ccccc3)nc2cc1Cl	91	90.5% (inactive)	91% (inactive)	55% (inactive)	68.2% (inactive)	-2.75% (inactive)	70.9	68.2	-7.57% (inactive)	5.9% (inactive)
COc1ccc2c(c1)CCc1c(C(=O)NCc3cccnc3)noc1-2	97.5	95.5% (inactive)	97.5% (inactive)	102% (inactive)	103% (inactive)	17.7% (inactive)	85.3	103	-1.71% (inactive)	0.55% (inactive)
CCOC(=O)N1CCN(S(=O)(=O)c2ccc(Br)s2)CC1	103	112% (inactive)	103% (inactive)	100% (inactive)	94.4% (inactive)	7.92% (inactive)	86.5	94.4	-3.03% (inactive)	2.95% (inactive)
O=C(NCCc1ccccc1)C1CCN(S(=O)(=O)N2CCC3(CC2)OCCO3)CC1	102	88.5% (inactive)	102% (inactive)	88.5% (inactive)	99.3% (inactive)	10.9% (inactive)	88.4	99.3	-2.37% (inactive)	0.16% (inactive)
Cc1cc(C)cc(-n2nnc(C(=O)NCc3ccco3)c2N)c1	101	82% (inactive)	101% (inactive)	89.4% (inactive)	88.5% (inactive)	-4.65% (inactive)	93.2	88.5	-0.14% (inactive)	-4.92% (inactive)
CCCn1c(=O)c2ccccc2n2c(SCc3cc(=O)n4ccsc4n3)nnc12	79.5	90.5% (inactive)	79.5% (inactive)	104% (inactive)	82.1% (inactive)	14.6% (inactive)	67.6	82.1	-1.18% (inactive)	-12.1% (inactive)
O=C(CSc1nnc(-c2ccncc2)n1-c1ccc(F)cc1)NC(=O)NCc1ccco1	132	89% (inactive)	132% (inactive)	89.1% (inactive)	86% (inactive)	-1.76% (inactive)	87.8	86	-7.4% (inactive)	-3.97% (inactive)
Cc1cc(OC(=O)N2CCOCC2)cc(C)c1Cl	93.5	94.5% (inactive)	93.5% (inactive)	88.7% (inactive)	105% (inactive)	19.9% (inactive)	84.9	105	-3.55% (inactive)	-6.35% (inactive)
CCOc1ccc(C(=O)CN2CCN(S(=O)(=O)c3ccc(OC)cc3)CC2)cc1	99.5	88% (inactive)	99.5% (inactive)	91.2% (inactive)	86.7% (inactive)	-8.05% (inactive)	94.7	86.7	-3.68% (inactive)	-8.33% (inactive)
CC(C(=O)NCc1cccnc1)N1C(=O)c2ccccc2C1=O (stereo not given)	103	97% (inactive)	103% (inactive)	99.9% (inactive)	93.7% (inactive)	-3.79% (inactive)	97.5	93.7	-3.03% (inactive)	-4.36% (inactive)
N#CCCn1ccc(NC(=O)c2ccc(Cl)cc2)n1	79	87.5% (inactive)	79% (inactive)	102% (inactive)	97% (inactive)	8.88% (inactive)	88.1	97	-5.27% (inactive)	-0.66% (inactive)
CCSc1ccccc1C(=O)Nc1cccc(OC)c1	110	97% (inactive)	110% (inactive)	115% (inactive)	98.4% (inactive)	11.7% (inactive)	86.6	98.4	-8.49% (inactive)	-3.33% (inactive)
Nc1nnc(SCC(=O)N2CCc3ccccc32)n1-c1ccccc1	102	80% (inactive)	102% (inactive)	82% (inactive)	101% (inactive)	6.62% (inactive)	94.5	101	-4.8% (inactive)	0.32% (inactive)
C[C@H](NC(=O)Nc1ccccc1F)C(=O)O	100	96% (inactive)	100% (inactive)	101% (inactive)	100% (inactive)	-14.3% (inactive)	115	100	-3.42% (inactive)	4.43% (inactive)
O=C(COC(=O)C12CC3CC(CC(O)(C3)C1)C2)N1CCN(S(=O)(=O)c2ccc(Cl)cc2)CC1	87.5	85.5% (inactive)	87.5% (inactive)	107% (inactive)	83.6% (inactive)	-7.7% (inactive)	91.3	83.6	-3.33% (inactive)	-4.17% (inactive)
CCCNC(=O)NC(C(=O)OC)C12CC3CC(CC(C3)C1)C2 (stereo not given)	101	76.5% (inactive)	101% (inactive)	80.4% (inactive)	102% (inactive)	10.1% (inactive)	91.6	102	-5% (inactive)	-1.5% (inactive)
O=C(OCC#CCSc1nc2ccccc2s1)c1ccco1	88	90.5% (inactive)	88% (inactive)	74.7% (inactive)	81.8% (inactive)	1.8% (inactive)	80	81.8	-2.34% (inactive)	-10.8% (inactive)
O=C1CC(c2cccc(Cl)c2)CC(O)=C1C=NCCCO (stereo not given)	102	90.5% (inactive)	102% (inactive)	83.7% (inactive)	103% (inactive)	4.62% (inactive)	98.1	103	-6.27% (inactive)	-0.33% (inactive)
COC(=O)c1cc(Br)c(=O)n(Cc2cccnc2)c1	108	81.5% (inactive)	108% (inactive)	95.9% (inactive)	97.3% (inactive)	17% (inactive)	80.3	97.3	-3.95% (inactive)	0.18% (inactive)
Cc1cc(=O)n(C)c(=O)n1CCCCCN1CCCC1	96.5	80% (inactive)	96.5% (inactive)	100% (inactive)	99.8% (inactive)	14.7% (inactive)	85.2	99.8	-1.2% (inactive)	0.48% (inactive)
COc1ccc(C)cc1NC(=O)c1nnn(Cc2cccc(F)c2)c1N	85.5	102% (inactive)	85.5% (inactive)	64.9% (inactive)	82.7% (inactive)	9.66% (inactive)	73	82.7	-3.47% (inactive)	-5.9% (inactive)
COc1ccc(C(=O)N(CCN2CCOCC2)CC(=O)NC2CCCC2)cc1OC	83.5	106% (inactive)	83.5% (inactive)	111% (inactive)	91.6% (inactive)	-0.805% (inactive)	92.4	91.6	-0.8% (inactive)	8.36% (inactive)
CCOc1ccccc1NC(=O)CCN1CCN(S(=O)(=O)c2ccc(Br)cc2)CC1	119	87.5% (inactive)	119% (inactive)	100% (inactive)	86.9% (inactive)	11.2% (inactive)	75.7	86.9	-6.8% (inactive)	1.13% (inactive)
O=C(NCc1cccs1)C1CCN(S(=O)(=O)c2cccs2)CC1	103	89% (inactive)	103% (inactive)	89.8% (inactive)	102% (inactive)	26.9% (inactive)	74.6	102	-5.19% (inactive)	-4.29% (inactive)
